Source: PubChem BioAssay
The list is not random: actives were taken first. Their share in the collection is about 1.7%.
DNMT1 block: inhibitors of human DNMT1 | inhibition (reported as % activation of signal), % at 10 µM | P26358 | actives 0.83% (n = 360,000) | DNMT1 molecular beacon, Hinp1I cleavage, fluorescence | AID 588458; in the data active means inhibition above about 50%
STEP inh: STEP (human) phosphatase inhibition; P54829; recombinant STEP, OMFP fluorogenic substrate, fluorescence; inhibition, % at 20 µM; actives 0.25% (n = 360,000); AID 588621;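 active means inhibition at 20 µM, scaled per plate between control wells, above about 37%, limit read from the data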
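Assay system: isolated STEP enzyme / Timing: 20 min at room temperature, dark / Doses: 20 µM, 1% DMSO / Technique: fluorescence intensity, excitation 480 nm, emission 540 nm / Reagent: fluorogenic phosphatase substrate OMFP at 25 µM final / Measure: percent inhibition scaled to no-enzyme and uninhibited-enzyme controls, plate-pattern corrected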
LMPTP inh: LMPTP (human) inhibition | actives 0.22% (n = 360,000) | recombinant LMPTP-A, OMFP fluorogenic substrate, fluorescence intensity | inhibition, % at 20 µM | P24666 | AID 651560;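 active means compounds that cut the enzyme signal by at least half of the control window in the single-dose screen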
Target sequence (P24666 whole entry, looked up): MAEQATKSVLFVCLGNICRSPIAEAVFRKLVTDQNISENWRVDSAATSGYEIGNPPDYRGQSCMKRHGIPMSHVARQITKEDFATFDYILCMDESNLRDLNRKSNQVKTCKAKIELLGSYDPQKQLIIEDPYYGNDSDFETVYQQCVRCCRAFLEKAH
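Assay system: LMPTP-A enzyme. Input: 0.625 nM LMPTP-A final. Probe or stimulus: 400 µM OMFP. Compound dosing: single 20 µM dose. Schedule: 50 min dark incubation at room temperature. Detection: fluorescence intensity of OMFP turnover product. Read-out: percent inhibition versus substrate-only and uninhibited controls. Benchmarks: no-enzyme low control, uninhibited high control.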
SUMO1 PPI mod: alters human SUMO1 binding to SIM partners | P63165 | AID 602429 | inhibition, % at 20 µM | SUMO1 binding to a labelled peptide, TR-FRET, 1 h | actives 0.33% (n = 360,000); in the data active means inhibition above about 37%
Target sequence (P63165 whole entry, looked up): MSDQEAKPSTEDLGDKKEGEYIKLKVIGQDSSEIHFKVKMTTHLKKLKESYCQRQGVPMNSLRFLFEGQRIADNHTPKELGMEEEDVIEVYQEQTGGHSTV
Scp1 inh: blocks human Scp-1 phosphatase activity; AID 493091; inhibition, % at 20 µM; Q9GZU7; actives 0.88% (n = 340,000); Recombinant Scp1, phosphopeptide, malachite green phosphate absorbance;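 active means inhibition above about 50% at 20 µM, limit read from the data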
Target sequence (Q9GZU7 76-261 limits assumed): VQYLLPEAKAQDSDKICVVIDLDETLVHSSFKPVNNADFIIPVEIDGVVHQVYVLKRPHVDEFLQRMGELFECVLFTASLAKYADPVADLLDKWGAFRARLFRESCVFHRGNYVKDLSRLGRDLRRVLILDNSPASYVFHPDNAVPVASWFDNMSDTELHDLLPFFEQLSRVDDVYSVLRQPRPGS
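Test system: SCP-1 phosphatase catalytic domain, residues 76-261 | Compound dosing: One concentration, 20 µM, with 1.0% DMSO | Schedule: 45 min room-temperature reaction, 5 min colour, 30 min stabiliser | Detection: Absorbance at 630 nm | Read-out basis: % inhibition of SCP-1 phosphate liberation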
DNMT1 inh conf: DNMT1 inhibition confirmation, single concentration. shares compounds with DNMT1 block. DNMT1 molecular beacon HinP1I cleavage, fluorescence. inhibition, % at 10 µM. actives 8% (n = 2,300);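 active means average inhibition of at least 30% in the single-concentration confirmation test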
DNMT1 interf: counter-screen for DNMT1 inhibitors: spectral interference. activation (fluorescence interference), % at 10 µM. actives 1% (n = 2,300). shares compounds with DNMT1 block. DNMT1 molecular beacon spectral interference counterscreen, fluorescence 485/520;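 active means activation of at least 30% at 10 µM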;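 further: DNMT1 catalytic domain with a HinP1I cleavage step and a FAM/dabcyl DNA beacon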
Hits are given with their value; i = inactive; nt = not tested or not shown.

SMILES	DNMT1 block	STEP inh	LMPTP inh	SUMO1 PPI mod	Scp1 inh	DNMT1 inh conf	DNMT1 interf
Nc1ccc(N(c2ccccc2)c2ccc(N)cc2)cc1	61.8	i	i	i	i	i	i
O=C(COC(=O)c1ccccc1O)Nc1ncc(Cl)cc1Cl	64.0	i	i	i	i	i	i
O=C(/C=C/c1ccc(Br)cc1)c1ccc(NC(=O)c2ccco2)cc1	87.7	i	i	i	i	i	i
Cc1cc(C)n2cc(CSCc3ccccc3)nc2n1	i	i	i	i	i	nt	nt
O=C1CN(C(=O)CNCc2ccc(Cl)cc2)c2ccccc2N1	i	i	i	i	i	nt	nt
Cc1ccc(NC(=O)NCCCN2CCCC2=O)cc1	i	i	i	i	i	nt	nt
O=C(Cc1ccccc1)N/N=C/c1ccc(OC(=O)/C=C\c2ccco2)cc1	i	i	i	i	i	nt	nt
Cc1nn(-c2ccccc2)c(C)c1/C=N/NC(=O)c1cc(-c2ccc(Cl)s2)[nH]n1	i	i	i	i	i	nt	nt
Cc1cccc(C)c1NC(=O)CN1CCN(C(=O)c2ccc(OCc3cn4ccccc4n3)cc2)CC1	i	i	i	i	i	nt	nt
O=C(CN1C(=O)/C(=C/c2ccco2)SC1=S)NC1CCS(=O)(=O)C1 (configuration not stated)	75.9	45.1	i	i	58.4	i	i
CCOC(=O)CN1C(=O)N[C@@H](c2ccc(Br)cc2)C(C(=O)OC)=C1C	i	i	i	i	i	nt	nt
COC(=O)c1ccc(NC(=O)c2ccc(NC(=O)c3ccco3)cc2)cc1	57.8	i	i	54.4	i	i	i
CC(OC(=O)/C=C/c1ccco1)C(=O)NC1CCCCC1 (configuration not stated)	i	i	i	i	nt	nt	nt
O=C(C[C@H]1C/C=C\C[C@H](Cc2ccc(F)cc2)C(=O)O[C@@H](c2ccccc2)CNC1=O)N[C@@H](CO)Cc1ccccc1	63	i	i	i	i	i	i
COc1ccc2cc(OCC(=O)NNC(=O)Nc3ccc(C(C)=O)cc3)ccc2c1	72	i	i	i	i	i	i
Cc1ccc(Cc2cnc(NC(=O)/C(C#N)=C/c3ccc(-c4ccc([N+](=O)[O-])cc4)o3)s2)cc1	51.7	i	i	i	i	i	i
COc1ccc2c3c(cccc13)C(=O)CC2	127.5	i	i	i	i	i	36.9
CCC1(CC)C(=O)Nc2ccccc21	75	i	i	i	i	i	i
C=CCN(c1nc(C)cc(OC)n1)S(=O)(=O)c1ccc(C)cc1	96.7	i	i	i	i	i	i
O=C(CN1C(=O)/C(=C/c2ccco2)SC1=S)Nc1ccc(O)c(C(=O)O)c1	86.7	59.5	i	83.8	63.4	i	i
O=C(O)CC(NCc1ccco1)C(=O)OCCc1ccccc1 (configuration not stated)	i	i	i	i	i	nt	nt
CC1CCN(CCc2nc3cc(NC(=O)C(C)C)ccc3n2C)CC1	i	i	i	i	i	nt	nt
COC(=O)[C@H]1C[C@@H](c2ccccc2)[C@H](C)C1(C)C	i	i	i	i	i	nt	nt
COc1ccc(/C=N/NC(=O)c2cccc([N+](=O)[O-])c2)c2ccccc12	51.2	i	i	i	i	i	i
CC(=O)c1oc2ccccc2c1NC(=O)COC(=O)c1ccc(-n2nc(C)cc2C)cc1	54	i	i	i	i	i	i
SMILES	DNMT1 block	STEP inh	LMPTP inh	SUMO1 PPI mod	Scp1 inh	DNMT1 inh conf	DNMT1 interf
CCCCc1c(C)nc2ccc(OC)cc2c1SCCC(=O)O	66	i	i	i	i	i	i
O=C(/C=C/c1ccco1)NC(=S)Nc1ccc(O)c(-c2nc3ccccc3s2)c1	67.3	i	i	i	i	i	i
Cc1ccc(S(=O)(=O)NCCN2CCNC2=O)cc1	i	i	i	i	i	nt	nt
COC(=O)CNC(=O)CCc1nnc(C2(c3ccc(Cl)cc3)CCC2)o1	58	i	i	i	i	i	i
CCCCCCCCN1[C@@H](CC(=O)OC)c2cc(F)ccc2S1(=O)=O	82	i	52	i	i	i	i
CCN(CC)S(=O)(=O)c1cc(NS(=O)(=O)c2ccccc2)ccc1C	74.9	i	i	i	i	i	i
CN(C)CCCN(C(=O)/C=C/c1cccs1)c1nc2ccc(F)cc2s1	i	i	i	i	i	nt	nt
Cc1cccc2c(SCC(=O)NCC3CCCO3)nc(-c3ccc(F)cc3)nc12 (configuration not stated)	i	i	i	i	i	i	i
CCCOc1ccc(C(=O)Nc2ccc(N3CCOCC3)cc2N2CCOCC2)cc1OCC	i	i	i	i	nt	nt	nt
COc1ccc(C(=O)ON=C2C=C(C)C(=O)C(C)=C2)cc1	i	i	i	i	i	nt	nt
CCNc1nc(NCC)nc(NC(N)=S)n1	i	i	i	i	i	nt	nt
O=[N+]([O-])c1ccc(-c2nn(-c3ccccc3)cc2/C=N/n2c(-c3ccncc3)n[nH]c2=S)cc1	57	i	i	i	i	i	i
CCCCc1nc2sc3c(SCC(=O)NCc4ccco4)ncnc3c2c2c1CCC2	78	i	i	i	i	i	i
O=C(COC(=O)c1ccccc1Oc1ccccc1)NCc1ccco1	55.3	i	i	i	69.9	i	i
CC(C)c1ccc(OCCCCN2CCCCC2)cc1	i	i	i	i	i	nt	nt
COc1ccccc1-n1cnnc1SCC(=O)NC1CCCC1	i	i	i	i	i	nt	nt
Cc1cc(NC(=O)CSc2nnc(COc3ccccc3)n2Cc2ccco2)no1	i	i	i	i	i	nt	nt
Cn1c2ccccc2c(=O)c2ccc(C#Cc3ccccn3)cc21	nt	nt	nt	nt	i	nt	nt
O=C(O)/C=C\C(=O)Nc1cccc(NC(=O)c2ccccc2)c1	i	i	i	i	i	nt	nt
Cc1ccc(-c2nnc(-c3ccc(NC(=O)Cc4cccs4)cc3)o2)cc1	i	i	i	i	i	i	i
O=C(Cn1ccc(=O)[nH]c1=O)c1ccc([N+](=O)[O-])o1	i	i	i	i	nt	nt	nt
S=c1[nH]nc(-c2ccncc2)n1/N=C/c1cn(-c2ccccc2)nc1-c1ccccc1	i	i	i	i	i	nt	nt
